Assays:
Format in all cases: functional
Kluyveromyces marxianus [1] = experiment: Antifungal activity against Kluyveromyces fragilis NRRL 2415 at 10 ug after 72 hrs by agar disk diffusion assay; conditions: NRRL 2415, 72 h, read-out: IZ
How it was run: (§1)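 Sterile 6 mm paper discs were loaded with ligand solution freshly prepared in DMSO and placed on inoculated agar. The inoculum came from broth cultures: bacteria in Nutrient Broth at 30 °C for 24 h, yeasts in Malt Extract Broth for 48 h. Plates were incubated at 35 °C for 24 h (bacteria) or 25 °C for 72 h (yeasts). A DMSO solvent control and a reference antibiotic disc were included on each plate.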

Rhodotorula mucilaginosa [2] = experiment: Antifungal activity against Rhodotorula rubra DSM 70403 at 10 ug after 72 hrs by agar disk diffusion assay; conditions: DSM 70403, 72 h, read-out: IZ; how it was run: as §1
Candida albicans [3] = experiment: Antifungal activity against Candida albicans ATCC 10231 at 10 ug after 72 hrs by agar disk diffusion assay; conditions: ATCC 10231, 72 h, read-out: IZ; how it was run: as §1
[4] = tested on: Hanseniaspora guilliermondii; experiment: Antifungal activity against Hanseniaspora guilliermondii DSM 3432 at 10 ug after 72 hrs by agar disk diffusion assay; conditions: DSM 3432, 72 h, read-out: IZ; how it was run: as §1
Debaryomyces hansenii [5] = experiment: Antifungal activity against Debaryomyces hansenii DSM 70238 at 10 ug after 72 hrs by agar disk diffusion assay; conditions: DSM 70238, 72 h, read-out: IZ; how it was run: as §1
Escherichia coli [6] = experiment: Antibacterial activity against Escherichia coli ATCC 11230 after 24 hrs by broth micro dilution method
Staphylococcus aureus [7] = experiment: Antibacterial activity against Staphylococcus aureus ATCC 6538 after 24 hrs by broth micro dilution method
Klebsiella pneumoniae [8] = experiment: Antibacterial activity against Klebsiella pneumoniae UC57 after 24 hrs by broth micro dilution method
Bacillus cereus [9] = experiment: Antibacterial activity against Bacillus cereus ATCC 7064 after 24 hrs by broth micro dilution method
Micrococcus luteus [10] = experiment: Antibacterial activity against Micrococcus luteus La 2971 after 24 hrs by broth micro dilution method
Proteus vulgaris [11] = experiment: Antibacterial activity against Proteus vulgaris ATCC 8427 after 24 hrs by broth micro dilution method
[12] = tested on: Mycolicibacterium smegmatis; experiment: Antibacterial activity against Mycobacterium smegmatis CCM 2067 after 24 hrs by broth micro dilution method
Listeria monocytogenes [13] = experiment: Antibacterial activity against Listeria monocytogenes ATCC 15313 after 24 hrs by broth micro dilution method
Pseudomonas aeruginosa [14] = experiment: Antibacterial activity against Pseudomonas aeruginosa ATCC 27853 after 24 hrs by broth micro dilution method
Escherichia coli [15] = experiment: Antibacterial activity against Escherichia coli ATCC 11230 at 30 ug after 24 hrs by agar disk diffusion assay; conditions: ATCC 11230, 24 h, read-out: IZ
How it was run: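 Bacteria pre-grown in Nutrient Broth at 30 °C for 24 h. Sterile 6 mm discs loaded with compound solutions freshly made in DMSO were placed on inoculated agar and incubated at 35 °C for 24 h. The medium was supplemented with DMSO as a solvent control, and an appropriate reference antibiotic disc was added to each plate.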

Staphylococcus aureus [16] = experiment: Antibacterial activity against Staphylococcus aureus ATCC 6538 at 30 ug after 24 hrs by agar disk diffusion assay; conditions: ATCC 6538, 24 h, read-out: IZ; how it was run: as §1
Klebsiella pneumoniae [17] = experiment: Antibacterial activity against Klebsiella pneumoniae UC57 at 30 ug after 24 hrs by agar disk diffusion assay; conditions: UC57, 24 h, read-out: IZ
How it was run: (§2)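 Disk diffusion with sterile 6 mm discs loaded with DMSO solutions of the test agents and placed on inoculated agar. Bacteria were pre-grown in Nutrient Broth at 30 °C for 24 h, and plates were incubated at 35 °C for 24 h. Each plate carried a reference antibiotic disc matched to the organism, and a DMSO-only solvent control was run.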

Bacillus cereus [18] = experiment: Antibacterial activity against Bacillus cereus ATCC 7064 at 30 ug after 24 hrs by agar disk diffusion assay; conditions: ATCC 7064, 24 h, read-out: IZ; how it was run: as §2
Micrococcus luteus [19] = experiment: Antibacterial activity against Micrococcus luteus La 2971 at 30 ug after 24 hrs by agar disk diffusion assay; conditions: La 2971, 24 h, read-out: IZ; how it was run: as §2
Proteus vulgaris [20] = experiment: Antibacterial activity against Proteus vulgaris ATCC 8427 at 30 ug after 24 hrs by agar disk diffusion assay; conditions: ATCC 8427, 24 h, read-out: IZ; how it was run: as §2
[21] = tested on: Mycolicibacterium smegmatis; experiment: Antibacterial activity against Mycobacterium smegmatis CCM 2067 at 30 ug after 24 hrs by agar disk diffusion assay; conditions: CCM 2067, 24 h, read-out: IZ; how it was run: as §2
Listeria monocytogenes [22] = experiment: Antibacterial activity against Listeria monocytogenes ATCC 15313 at 30 ug after 24 hrs by agar disk diffusion assay; conditions: ATCC 15313, 24 h, read-out: IZ; how it was run: as §2
Pseudomonas aeruginosa [23] = experiment: Antibacterial activity against Pseudomonas aeruginosa ATCC 27853 at 30 ug after 24 hrs by agar disk diffusion assay; conditions: ATCC 27853, 24 h, read-out: IZ; how it was run: as §2
Kluyveromyces marxianus [24] = experiment: Antifungal activity against Kluyveromyces fragilis NRRL 2415 at 20 ug after 72 hrs by agar disk diffusion assay; conditions: NRRL 2415, 72 h, read-out: IZ
How it was run: (§3)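 Yeasts were pre-grown in Malt Extract Broth for 48 h. Sterile 6 mm discs loaded with compound solutions freshly made in DMSO were placed on inoculated agar and incubated at 25 °C for 72 h. The medium was supplemented with DMSO as a solvent control, and an appropriate reference antifungal disc was added to each plate.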

Rhodotorula mucilaginosa [25] = experiment: Antifungal activity against Rhodotorula rubra DSM 70403 at 20 ug after 72 hrs by agar disk diffusion assay; conditions: DSM 70403, 72 h, read-out: IZ; how it was run: as §3
Candida albicans [26] = experiment: Antifungal activity against Candida albicans ATCC 10231 at 20 ug after 72 hrs by agar disk diffusion assay; conditions: ATCC 10231, 72 h, read-out: IZ; how it was run: as §3
[27] = tested on: Hanseniaspora guilliermondii; experiment: Antifungal activity against Hanseniaspora guilliermondii DSM 3432 at 20 ug after 72 hrs by agar disk diffusion assay; conditions: DSM 3432, 72 h, read-out: IZ; how it was run: as §3
Debaryomyces hansenii [28] = experiment: Antifungal activity against Debaryomyces hansenii DSM 70238 at 20 ug after 72 hrs by agar disk diffusion assay; conditions: DSM 70238, 72 h, read-out: IZ; how it was run: as §3

Q: With `Clc1ccccc1C(c1ccccc1)(c1ccccc1)n1ccnc1` [CLOTRIMAZOLE] as the molecule, how does the zone of inhibition at 10 µg/disc (Kluyveromyces marxianus [1]) read?
A: 15 mm

Q: What about the zone of inhibition at 10 µg/disc (Rhodotorula mucilaginosa [2]) of the same molecule?
A: 18 mm

Q: And the zone of inhibition at 10 µg/disc (Candida albicans [3])?
A: 16 mm

Q: And the zone of inhibition at 10 µg/disc [4]?
A: 22 mm

Q: What about the zone of inhibition at 10 µg/disc (Debaryomyces hansenii [5]) of the same molecule?
A: 18 mm

Q: What does the source list for GENTAMICIN?
A: MIC (Escherichia coli [6]): 6.25 µg/mL; MIC (Staphylococcus aureus [7]): 25 µg/mL; MIC (Klebsiella pneumoniae [8]): 6.25 µg/mL; MIC (Bacillus cereus [9]): 6.25 µg/mL; MIC (Micrococcus luteus [10]): 25 µg/mL; MIC (Proteus vulgaris [11]): 6.25 µg/mL; MIC [12]: 12.5 µg/mL; MIC (Listeria monocytogenes [13]): 12.5 µg/mL; MIC (Pseudomonas aeruginosa [14]): 6.25 µg/mL

Q: `CN[C@H](CC(C)C)C(=O)N[C@H]1C(=O)N[C@@H](CC(N)=O)C(=O)N[C@H]2C(=O)N[C@H]3C(=O)N[C@H](C(=O)N[C@H](C(=O)O)c4cc(O)cc(O)c4-c4cc3ccc4O)[C@H](O)c3ccc(c(Cl)c3)Oc3cc2cc(c3O[C@@H]2O[C@H](CO)[C@@H](O)[C@H](O)[C@H]2O[C@H]2C[C@](C)(N)[C@H](O)[C@H](C)O2)Oc2ccc(cc2Cl)[C@H]1O` [VANCOMYCIN] was tested. Which zone of inhibition at 30 µg/disc (Escherichia coli [15]) did it give?
A: 22 mm

Q: And the zone of inhibition at 30 µg/disc (Staphylococcus aureus [16])?
A: 13 mm

Q: And the zone of inhibition at 30 µg/disc (Klebsiella pneumoniae [17])?
A: 22 mm

Q: And the zone of inhibition at 30 µg/disc (Bacillus cereus [18])?
A: 10 mm

Q: What about the zone of inhibition at 30 µg/disc (Micrococcus luteus [19]) of the same molecule?
A: 20 mm

Q: What about the zone of inhibition at 30 µg/disc (Proteus vulgaris [20]) of the same molecule?
A: 18 mm

Q: And the zone of inhibition at 30 µg/disc [21]?
A: 20 mm

Q: And the zone of inhibition at 30 µg/disc (Listeria monocytogenes [22])?
A: 26 mm

Q: What about the zone of inhibition at 30 µg/disc (Pseudomonas aeruginosa [23]) of the same molecule?
A: 34 mm

Q: What does the source list for `CC(=O)N1CCN(c2ccc(OCC3COC(Cn4ccnc4)(c4ccc(Cl)cc4Cl)O3)cc2)CC1` (configuration not stated) [KETOCONAZOLE]?
A: zone of inhibition at 20 µg/disc (Kluyveromyces marxianus [24]): 21 mm; zone of inhibition at 20 µg/disc (Rhodotorula mucilaginosa [25]): 16 mm; zone of inhibition at 20 µg/disc (Candida albicans [26]): 22 mm; zone of inhibition at 20 µg/disc [27]: 24 mm; zone of inhibition at 20 µg/disc (Debaryomyces hansenii [28]): 14 mm

Q: What does the source list for `CN(C)[C@@H]1C(O)=C(C(N)=O)C(=O)[C@@]2(O)C(O)=C3C(=O)c4c(O)cccc4[C@@](C)(O)[C@H]3C[C@@H]12` [TETRACYCLINE]?
A: zone of inhibition at 30 µg/disc (Escherichia coli [15]): 28 mm; zone of inhibition at 30 µg/disc (Staphylococcus aureus [16]): 26 mm; zone of inhibition at 30 µg/disc (Klebsiella pneumoniae [17]): 30 mm; zone of inhibition at 30 µg/disc (Bacillus cereus [18]): 34 mm; zone of inhibition at 30 µg/disc (Micrococcus luteus [19]): 26 mm; zone of inhibition at 30 µg/disc (Proteus vulgaris [20]): 25 mm; zone of inhibition at 30 µg/disc [21]: 24 mm; zone of inhibition at 30 µg/disc (Listeria monocytogenes [22]): 28 mm; zone of inhibition at 30 µg/disc (Pseudomonas aeruginosa [23]): 22 mm
